Values after ≈ are worked out from the molar mass of the structure shown.
Key:
Staphylococcus aureus = experiment: Antibacterial activity against Staphylococcus aureus by disc diffusion method; assay type: functional
Talaromyces marneffei = experiment: Antifungal activity against Penicillium marneffei by serial plate dilution method; assay type: functional
Aspergillus fumigatus = experiment: Antifungal activity against Aspergillus fumigatus by serial plate dilution method; assay type: functional
Trichophyton benhamiae = experiment: Antifungal activity against Trichophyton mentagrophytes by serial plate dilution method; assay type: functional, Arthroderma benhamiae
Mus musculus [1] = experiment: Analgesic activity against acetic acid-induced writhing in Swiss Albino mouse assessed as protection at 50 mg/kg, po; assay type: functional
In short: (§1)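 Mice were dosed with the test agent or diclofenac sodium (2.5 mg/kg). One hour later, writhing was induced by ip injection of 0.6% acetic acid in distilled water at 10 ml/kg. Writhes were counted for 15 min right after the acetic acid injection, and percentage protection was calculated.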

Aspergillus flavus = experiment: Antifungal activity against Aspergillus flavus by serial plate dilution method; assay type: functional
Pseudomonas aeruginosa = experiment: Antibacterial activity against Pseudomonas aeruginosa by disc diffusion method; assay type: functional
SF-268 = experiment: Antiproliferative activity against SF268 cells assessed as growth at 100 uM after 48 hrs; assay type: functional; conditions: Homo sapiens, SF-268, 48 h; read-out: Activity
In short: (§2)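 This was the NCI primary three-cell-line, one-dose screen (lung NCI-H, breast MCF-7, CNS SF-268). Cells were inoculated on preincubated microtiter plates, and the agent was added at a single concentration. Cultures were incubated for 48 h. The endpoint was determined with sulphorhodamine B protein staining, with negative growth values indicating cell kill.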

RPMI-8226 = experiment: Antiproliferative activity against RPMI8226 cells after 48 hrs; assay type: functional; conditions: Homo sapiens, RPMI-8226, 48 h
In short: (§3)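 This was the NCI 60-cell-line panel (lung, colon, melanoma, renal, ovarian, CNS, leukemia), with compounds tested over a five-dose range.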

MCF7 = experiment: Antiproliferative activity against MCF7 cells assessed as growth at 100 uM after 48 hrs; assay type: functional; conditions: Homo sapiens, MCF7, 48 h; read-out: Activity; in short: as §2
[2] = Antiproliferative activity against NCI-H cells assessed as growth at 100 uM after 48 hrs; assay type: functional; conditions: Homo sapiens, read-out: Activity; in short: as §2
MOLT-4 = experiment: Antiproliferative activity against MOLT4 cells after 48 hrs; assay type: functional; conditions: Homo sapiens, MOLT-4, 48 h; in short: as §3
SR = experiment: Antiproliferative activity against SR cells after 48 hrs; assay type: functional; conditions: Homo sapiens; in short: as §3
Klebsiella pneumoniae = experiment: Antibacterial activity against Klebsiella pneumoniae by disc diffusion method; assay type: functional
Escherichia coli = experiment: Antibacterial activity against Escherichia coli by disc diffusion method; assay type: functional
Mus musculus [3] = experiment: Analgesic activity against acetic acid-induced writhing in Swiss Albino mouse assessed as protection at 2.5 mg/kg, po; assay type: functional; in short: as §1
[4] = read-out: LC50 (the source's name)

SMILES	MIC (Staphylococcus aureus) [µg/mL]	MIC (Talaromyces marneffei) [µg/mL]	MIC (Aspergillus fumigatus) [µg/mL]	MIC (Trichophyton benhamiae) [µg/mL]	Activity (Mus musculus [1]) [%]	MIC (Aspergillus flavus) [µg/mL]	MIC (Pseudomonas aeruginosa) [µg/mL]	growth at 100 µM (SF-268) [%]	growth at 100 µM (MCF7) [%]	growth at 100 µM [2] [%]	MIC (Klebsiella pneumoniae) [µg/mL]	also measured
COc1ccc(Br)c(C(=O)NNc2nc(-c3cc4cc(Br)ccc4oc3=O)cs2)c1	50 (≈ 90.7 µM)	12.5 (≈ 22.7 µM)	10 (≈ 18.1 µM)	12.5 (≈ 22.7 µM)	50	–	–	–	–	–	–	–
COc1ccc(Br)c(C(=O)NNc2nc(-c3ccc(Cl)cc3)cs2)c1	–	–	–	50 (≈ 114 µM)	43.75	50 (≈ 114 µM)	50 (≈ 114 µM)	–	–	–	–	–
COc1ccc(-c2csc(NNC(=O)c3cc(OC)ccc3Br)n2)cc1	–	–	50 (≈ 115 µM)	–	25	–	50 (≈ 115 µM)	–	–	–	–	–
COc1ccc(Br)c(C(=O)NNc2nc(-c3ccc(O)c(C(N)=O)c3)cs2)c1	12.5 (≈ 27 µM)	12.5 (≈ 27 µM)	12.5 (≈ 27 µM)	12.5 (≈ 27 µM)	56.25	60 (≈ 130 µM)	–	55	19	17	12.5 (≈ 27 µM)	GI50 (RPMI-8226): 27.9 µM; TGI (RPMI-8226): 92.5 µM; CC50 (RPMI-8226; [4]): ≥ 100 µM; GI50 (MOLT-4): 22.6 µM; TGI (MOLT-4): 57 µM; CC50 (MOLT-4; [4]): ≥ 100 µM; GI50 (SR): 29.8 µM; TGI (SR): ≥ 100 µM; CC50 (SR; [4]): ≥ 100 µM
COc1ccc(Br)c(C(=O)NNc2nc(-c3ccc(O)c(O)c3)cs2)c1	50 (≈ 115 µM)	–	50 (≈ 115 µM)	–	12.5	12.5 (≈ 28.7 µM)	6.25 (≈ 14.3 µM)	111	86	101	12.5 (≈ 28.7 µM)	MIC (Escherichia coli): 50 µg/mL (≈ 115 µM)
COc1ccc(Br)c(C(=O)NNc2nc(-c3ccnc(Cl)c3)cs2)c1	–	12.5 (≈ 28.4 µM)	12.5 (≈ 28.4 µM)	12.5 (≈ 28.4 µM)	37.5	50 (≈ 114 µM)	–	111	87	95	50 (≈ 114 µM)	–
COc1ccc(Br)c(C(=O)NNc2nc(-c3cc4ccccc4oc3=O)cs2)c1	50 (≈ 106 µM)	12.5 (≈ 26.5 µM)	–	–	37.5	–	–	–	–	–	–	MIC (Escherichia coli): 50 µg/mL (≈ 106 µM)
COc1ccc(Br)c(C(=O)NNc2nc(-c3ccccc3)cs2)c1	–	–	–	–	12.5	–	–	–	–	–	–	–
O=C([O-])Cc1ccccc1Nc1c(Cl)cccc1Cl.[Na+] [DICLOFENAC SODIUM]	–	–	–	–	–	–	–	–	–	–	–	Activity (Mus musculus [3]): 62.5%
CCC(C)n1ncn(-c2ccc(N3CCN(c4ccc(OC[C@H]5CO[C@](Cn6cncn6)(c6ccc(Cl)cc6Cl)O5)cc4)CC3)cc2)c1=O (stereo not given in full) [ITRACONAZOLE]	–	< 16	< 16	< 16	–	< 16	–	–	–	–	–	–

Source: ChEMBL document CHEMBL1143777, “Synthesis of some bioactive 2-bromo-5-methoxy-N'-[4-(aryl)-1,3-thiazol-2-yl]benzohydrazide derivatives” (2007)
